Results published in ChEMBL document CHEMBL4689842, “EUbOPEN Chemogenomics Library wave 1” (2021).
Where “and” joins values, the source holds several entries; their conditions need not be identical. Equal values may be shown once.

What was measured:
Assay type in all cases: toxicity, cell-based
[1] = system: Fibroblast; assay: Multiplex assay against human fibroblast; conditions: 1 µM, compound concentration 1 uM
Method in brief: (§1)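 Live cells carried four stains from seeding: Hoechst33342, BioTracker Green Microtubule Cytoskeleton Dye, MitoTracker Red and Annexin V Alexa Fluor 680. They were imaged on a CQ1 microscope at 37°C and 5% CO2 after compound addition. Using CellPathfinder machine-learning gating, cells were split into Hoechst high-intensity objects or normal cells, normal cells into healthy, pyknosed or fragmented nuclei, and pyknosed cells into mitotic or apoptotic; tubulin, mitochondrial-mass and membrane-permeability phenotypes are per cents of healthy-nucleus cells.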

[2] = system: U2OS; assay: Multiplex assay against U2OS; conditions: human, 1 µM, compound concentration 1 uM; method in brief: as §1
[3] = system: HEK-293T; assay: Incucyte cell viability with HEK293T; conditions: human, 10 µM, compound concentration 10 uM; also: filed as whole numbers so only -1 and 0 and 1 occur
[4] = system: Fibroblast; assay: Incucyte cell viability with human fibroblast; conditions: 10 µM, compound concentration 10 uM; also: filed as whole numbers so only -1 and 0 and 1 occur
[5] = system: U2OS; assay: Incucyte cell viability with U2OS; conditions: human, 10 µM, compound concentration 10 uM; also: filed as whole numbers so only -1 and 0 and 1 occur
[6] = 6 h, replicate number 1, timepoint 6 hours
[7] = 12 h, replicate number 1, timepoint 12 hours
[8] = 18 h, replicate number 1, timepoint 18 hours
[9] = 24 h, replicate number 1, timepoint 24 hours

CS(=O)(=O)N1CCN(Cc2cc3nc(-c4cccc5[nH]ncc45)nc(N4CCOCC4)c3s2)CC1 [PICTILISIB]
Population Apoptotic (%) ([1]; 12 h, replicate 1): 64% and 41%
Population Fragmented Nuclei (%) ([1]; 12 h, replicate 1): 35% and 14%
Population Healthy Nuclei (%) ([1]; 12 h, replicate 1): 45% and 47%
Population Membrane Permeable-Phenotype (%) ([1]; 12 h, replicate 1): 5% and 11%
Population Mitochondria Different-Phenotype (%) ([1]; 12 h, replicate 1): 11% and 25%
Population Mitotic Cells (%) ([1]; 12 h, replicate 1): 35% and 58%
Population Normal (%) ([1]; 12 h, replicate 1): 83% and 50%
Population Pyknosed Nuclei (%) ([1]; 12 h, replicate 1): 18% and 37%
Total Cell Count ([1]; 12 h, replicate 1): 234 and 214
Population Apoptotic (%) ([1]; 12 h, replicate 2): 80% and 35%
Population Fragmented Nuclei (%) ([1]; 12 h, replicate 2): 72% and 48%
Population Healthy Nuclei (%) ([1]; 12 h, replicate 2): 18% and 22%
Population Hoechst High Intensity Objects (%) ([1]; 12 h, replicate 2): 38% and 35%
Population Membrane Permeable-Phenotype (%) ([1]; 12 h, replicate 2): 18% and 9%
Population Normal (%) ([1]; 12 h, replicate 2): 61% and 64%
Total Cell Count ([1]; 12 h, replicate 2): 94 and 76
Population Apoptotic (%) ([1]; 24 h, replicate 1): 65% and 68%
Population Fragmented Nuclei (%) ([1]; 24 h, replicate 1): 38% and 24%
Population Healthy Nuclei (%) ([1]; 24 h, replicate 1): 49% and 38%
Population Hoechst High Intensity Objects (%) ([1]; 24 h, replicate 1): 21% and 44%
Population Membrane Permeable-Phenotype (%) ([1]; 24 h, replicate 1): 4% and 2%
Population Mitotic Cells (%) ([1]; 24 h, replicate 1): 34% and 31%
Population Normal (%) ([1]; 24 h, replicate 1): 78% and 55%
Total Cell Count ([1]; 24 h, replicate 1): 258 and 181
Population Apoptotic (%) ([1]; 24 h, replicate 2): 80% and 73%
Population Fragmented Nuclei (%) ([1]; 24 h, replicate 2): 63% and 56%
Population Healthy Nuclei (%) ([1]; 24 h, replicate 2): 25% and 9%
Population Hoechst High Intensity Objects (%) ([1]; 24 h, replicate 2): 36% and 43%
Population Mitotic Cells (%) ([1]; 24 h, replicate 2): 20% and 26%
Population Normal (%) ([1]; 24 h, replicate 2): 63% and 56%
Population Tubulin-Different-Phenotype (%) ([1]; 24 h, replicate 2): 27% and 50%
Total Cell Count ([1]; 24 h, replicate 2): 69 and 78
Population Apoptotic (%) ([2]; 12 h, replicate 1): 69% and 53%
Population Fragmented Nuclei (%) ([2]; 12 h, replicate 1): 22% and 12%
Population Healthy Nuclei (%) ([2]; 12 h, replicate 1): 35% and 77%
Population Hoechst High Intensity Objects (%) ([2]; 12 h, replicate 1): 4%
Population Membrane Permeable-Phenotype (%) ([2]; 12 h, replicate 1): 47% and 40%
Population Mitotic Cells (%) ([2]; 12 h, replicate 1): 30% and 46%
Population Normal (%) ([2]; 12 h, replicate 1): 95% and 96%
Population Tubulin-Different-Phenotype (%) ([2]; 12 h, replicate 1): 100% and 49%
Total Cell Count ([2]; 12 h, replicate 1): 150 and 194
Population Apoptotic (%) ([2]; 12 h, replicate 2): 74% and 45%
Population Fragmented Nuclei (%) ([2]; 12 h, replicate 2): 13%
Population Healthy Nuclei (%) ([2]; 12 h, replicate 2): 26% and 78%
Population Hoechst High Intensity Objects (%) ([2]; 12 h, replicate 2): 24% and 14%
Population Membrane Permeable-Phenotype (%) ([2]; 12 h, replicate 2): 55% and 27%
Population Mitotic Cells (%) ([2]; 12 h, replicate 2): 25% and 54%
Population Normal (%) ([2]; 12 h, replicate 2): 75% and 86%
Total Cell Count ([2]; 12 h, replicate 2): 91
Population Apoptotic (%) ([2]; 24 h, replicate 1): 91% and 73%
Population Fragmented Nuclei (%) ([2]; 24 h, replicate 1): 16% and 11%
Population Membrane Permeable-Phenotype (%) ([2]; 24 h, replicate 1): 84% and 29%
Population Normal (%) ([2]; 24 h, replicate 1): 77% and 97%
Total Cell Count ([2]; 24 h, replicate 1): 190 and 175
Population Apoptotic (%) ([2]; 24 h, replicate 2): 94% and 86%
Population Fragmented Nuclei (%) ([2]; 24 h, replicate 2): 21% and 13%
Population Healthy Nuclei (%) ([2]; 24 h, replicate 2): 28% and 75%
Population Hoechst High Intensity Objects (%) ([2]; 24 h, replicate 2): 23% and 10%
Population Mitotic Cells (%) ([2]; 24 h, replicate 2): 5% and 13%
Population Normal (%) ([2]; 24 h, replicate 2): 76% and 89%
Total Cell Count ([2]; 24 h, replicate 2): 159 and 98
Growth Rate [3, 6]: 0
Growth Rate [3, 7]: 0
Growth Rate [3, 8]: 0
Growth Rate [3, 9]: 0
Growth Rate ([4]; 0 h, replicate number 2, timepoint 0 hours): 1
Growth Rate [4, 6]: 0
Growth Rate [4, 7]: 0
Growth Rate [4, 8]: 0
Growth Rate [4, 9]: 0
Growth Rate ([5]; 0 h, replicate number 1, timepoint 0 hours): 0
Growth Rate [5, 6]: 0
Growth Rate [5, 7]: 0
Growth Rate [5, 8]: 0
Growth Rate [5, 9]: 0
